# Assay results reported in ChEMBL document CHEMBL4842360, “Discovery of a Bicyclic Peptidyl Pan-Ras Inhibitor” (J Med Chem, 2021).
# Calls of active or inactive are those of the source. The rule behind the calls is not given here. Numbered stars: 1 amine (or outer) side, 2 acyl side, 3 side chain; on linkers, the order of the positions; unused ones are H or OH. Bridge positions count the residues as written; N and C are the ends. Square brackets hold non-standard residues; d marks the D form. Peptide text beside a SMILES is read from it. Trimesoyl = O=C(c1cc(C(=O)[*:2])cc(C(=O)[*:3])c1)[*:1]; d2Nal = N[C@H](Cc1ccc2ccccc2c1)C(=O)O; Phg = N[C@H](C(=O)O)c1ccccc1; Orn = NCCC[C@H](N)C(=O)O; Dap = NC[C@H](N)C(=O)O
# Experiments:
# [1] = Drug distribution in human HeLa cells assessed as fluorescent puncta in cytoplasmic region at 5 uM incubated for 2 hrs by live-cell confocal microscopy; type: ADME, cell-based
# Procedure, shortened: (§1)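 HeLa, H358 or A549 cells treated with 5 μM fluorescein-labeled peptide for 2 h, then imaged by live-cell confocal microscopy for intracellular fluorescence pattern.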
# [2] = target: E3 ubiquitin-protein ligase Mdm2 (Homo sapiens) (UniProt Q00987); assay: Binding affinity to MDM2 (unknown origin)
# E3 ubiquitin-protein ligase Mdm2 (Homo sapiens), sequence (Q00987 whole entry, looked up): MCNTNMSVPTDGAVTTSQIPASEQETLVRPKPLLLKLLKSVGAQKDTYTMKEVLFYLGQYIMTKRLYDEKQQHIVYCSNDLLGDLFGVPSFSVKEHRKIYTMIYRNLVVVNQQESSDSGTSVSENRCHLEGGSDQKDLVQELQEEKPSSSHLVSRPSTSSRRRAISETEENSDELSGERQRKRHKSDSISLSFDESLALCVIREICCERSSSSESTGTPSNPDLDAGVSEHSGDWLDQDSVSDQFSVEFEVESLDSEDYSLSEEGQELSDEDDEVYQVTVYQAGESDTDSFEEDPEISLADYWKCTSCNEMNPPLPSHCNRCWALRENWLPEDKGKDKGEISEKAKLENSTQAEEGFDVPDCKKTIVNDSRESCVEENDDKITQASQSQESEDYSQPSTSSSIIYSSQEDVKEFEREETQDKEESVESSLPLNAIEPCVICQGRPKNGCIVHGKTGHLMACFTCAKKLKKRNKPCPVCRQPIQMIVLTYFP
# Procedure, shortened: (§2)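 Fluorescein-labeled peptide (100 nM) incubated 1 h at RT with varying concentrations of control protein (BSA, GST-RBD, PNP, PTP1B or MDM2). KD derived from fluorescence polarization titration curves.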
# Albumin = Albumin (Bos taurus, UniProt P02769); assay: Binding affinity to bovine serum albumin; type: ADME; procedure, shortened: as §2
# Albumin, sequence (P02769 whole entry): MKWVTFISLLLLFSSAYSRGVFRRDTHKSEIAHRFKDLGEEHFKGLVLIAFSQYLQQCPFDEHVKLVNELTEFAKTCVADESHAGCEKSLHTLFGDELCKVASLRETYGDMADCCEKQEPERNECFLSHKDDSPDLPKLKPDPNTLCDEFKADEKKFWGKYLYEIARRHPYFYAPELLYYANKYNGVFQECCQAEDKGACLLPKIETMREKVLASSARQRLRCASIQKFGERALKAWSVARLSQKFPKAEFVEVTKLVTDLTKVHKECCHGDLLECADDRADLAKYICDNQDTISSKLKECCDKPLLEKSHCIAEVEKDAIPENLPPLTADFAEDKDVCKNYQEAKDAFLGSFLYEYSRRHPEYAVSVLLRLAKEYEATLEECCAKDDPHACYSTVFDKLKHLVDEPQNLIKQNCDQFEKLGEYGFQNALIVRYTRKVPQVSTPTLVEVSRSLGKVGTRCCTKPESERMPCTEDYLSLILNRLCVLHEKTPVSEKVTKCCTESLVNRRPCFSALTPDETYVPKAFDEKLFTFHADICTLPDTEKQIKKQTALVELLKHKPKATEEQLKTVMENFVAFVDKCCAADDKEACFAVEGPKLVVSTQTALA
# [3] = Antiproliferative activity against human NCI-H1915 cells harboring HRas Q61L mutant incubated for 96 hrs by CellTiter-Glo2 assay; type: functional, cell-based; settings: NCI-H1915, Lung
# Procedure, shortened: (§3)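 Cells plated at 5,000/well, grown overnight, then exposed to serially diluted peptide (0–40 μM) in medium with 10% FBS for 96 h at 37 °C, 5% CO2. Viability read by CellTiter-Glo 2.0 luminescence after 15 min at RT.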
# NCI-H358 [4] = assay: Induction of apoptosis in human NCI-H358 cells assessed as early apoptotic cells at 5 uM incubated for 24 hrs by Alexa Fluor 488 annexin V/propidium iodide staining based assay (reference value: 3.05%); type: functional
# [5] = target: T1, Purine nucleoside phosphorylase (Homo sapiens) (UniProt P00491); assay: Binding affinity to purine nucleoside phosphorylase (unknown origin); procedure, shortened: as §2
# T1 sequence (whole entry): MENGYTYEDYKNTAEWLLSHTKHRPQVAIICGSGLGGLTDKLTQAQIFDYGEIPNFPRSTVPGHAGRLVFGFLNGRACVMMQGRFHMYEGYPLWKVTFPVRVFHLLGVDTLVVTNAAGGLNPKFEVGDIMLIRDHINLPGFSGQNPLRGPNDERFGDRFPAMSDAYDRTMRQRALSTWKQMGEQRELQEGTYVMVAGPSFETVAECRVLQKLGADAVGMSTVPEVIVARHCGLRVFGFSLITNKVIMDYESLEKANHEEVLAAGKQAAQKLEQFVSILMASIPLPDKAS
# [6] = Drug distribution in human A549 cells assessed as fluorescent puncta in cytoplasmic region at 5 uM incubated for 2 hrs by live-cell confocal microscopy; type: ADME, cell-based; settings: a549, 2 h; procedure, shortened: as §1
# NIH3T3 = assay: Cytotoxicity against mouse NIH3T3 cells incubated for 96 hrs by CellTiter-Glo2 assay; type: cell-based; settings: NIH3T3, 96 h; procedure, shortened: as §3
# NCI-H358 [7] = assay: Induction of apoptosis in human NCI-H358 cells assessed as necrotic cells at 1 uM incubated for 24 hrs by Alexa Fluor 488 annexin V/propidium iodide staining based assay (reference value: 0.699%); type: functional
# NCI-H358 [8] = assay: Induction of apoptosis in human NCI-H358 cells assessed as early apoptotic cells at 10 uM incubated for 24 hrs by Alexa Fluor 488 annexin V/propidium iodide staining based assay (reference value: 3.05%); type: functional
# NCI-H358 [9] = assay: Induction of apoptosis in human NCI-H358 cells assessed as late apoptotic cells at 10 uM incubated for 24 hrs by Alexa Fluor 488 annexin V/propidium iodide staining based assay (reference value: […]); type: functional
# NCI-H358 [10] = assay: Induction of apoptosis in human NCI-H358 cells assessed as live cells at 10 uM incubated for 24 hrs by Alexa Fluor 488 annexin V/propidium iodide staining based assay (reference value: 87%); type: functional
# NCI-H358 [11] = assay: Induction of apoptosis in human NCI-H358 cells assessed as late apoptotic cells at 1 uM incubated for 24 hrs by Alexa Fluor 488 annexin V/propidium iodide staining based assay (reference value: […]); type: functional
# [12] = Drug distribution in human NCI-H358 cells assessed as accumulation in plasma membrane at 5 uM incubated for 2 hrs by live-cell confocal microscopy; type: ADME, cell membranes; settings: nci-h358, 2 h; procedure, shortened: as §1
# NCI-H358 [13] = assay: Induction of apoptosis in human NCI-H358 cells assessed as live cells at 5 uM incubated for 24 hrs by Alexa Fluor 488 annexin V/propidium iodide staining based assay (reference value: 87%); type: functional
# NCI-H358 [14] = assay: Induction of membrane disruption in human H358 cells assessed as LDH release up to 20 uM incubated for 45 mins by absorbance method; type: functional, cell-based; settings: dose microM <=20, time […]
# NCI-H358 [15] = assay: Induction of apoptosis in human NCI-H358 cells assessed as necrotic cells at 5 uM incubated for 24 hrs by Alexa Fluor 488 annexin V/propidium iodide staining based assay (reference value: 0.699%); type: functional
# NCI-H358 [16] = assay: Antitumor activity against human NCI-H358 cells xenografted in mouse assessed as reduction in ERK phosphorylation at 1 to 5 mg/kg, iv administered for 9 days measured every other day by immunohistochemical staining method; type: functional, organism-based; settings: dose 1-5 mg/kg, time 9.0 day
# NCI-H358 [17] = assay: Induction of apoptosis in human NCI-H358 cells assessed as late apoptotic cells at 5 uM incubated for 24 hrs by Alexa Fluor 488 annexin V/propidium iodide staining based assay (reference value: […]); type: functional
# HEK-293T = assay: Cytotoxicity against HEK293T cells incubated for 96 hrs by CellTiter-Glo2 assay; type: cell-based; settings: Homo sapiens; procedure, shortened: as §3
# [18] = Drug distribution in human NCI-H358 cells assessed as diffuse fluorescence throughout the entire cell volume at 5 uM incubated for 2 hrs by live-cell confocal microscopy; type: ADME, cell-based; settings: nci-h358, 2 h; procedure, shortened: as §1
# [19] = Toxicity in mouse xenografted with human A549 cells assessed as effect on body weight at 1 to 5 mg/kg, iv administered for 9 days; type: organism-based; settings: in vivo, 216 h, dose 1-5 mg/kg, time 9 day
# Procedure, shortened: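 About 1.5 million A549 cells given subcutaneously to nude mice. Dosing began once tumors reached ~40 mm3, with n = 6 per group. Mice received 1 or 5 mg/kg per day or vehicle (PBS) by tail-vein injection for 9 days. Body weight was monitored alongside tumor volume and weight at harvest.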
# A549 = assay: Antitumor activity against human A549 cells xenografted in mouse assessed as reduction in ERK phosphorylation at 1 to 5 mg/kg, iv administered for 9 days measured every other day by immunohistochemical staining method; type: functional, organism-based; settings: dose 1-5 mg/kg, time 9.0 day
# [20] = Drug distribution in human NCI-H358 cells assessed as fluorescent puncta in cytoplasmic region at 5 uM incubated for 2 hrs by live-cell confocal microscopy; type: ADME, cell-based; settings: nci-h358, 2 h; procedure, shortened: as §1
# [21] = Drug distribution in human A549 cells assessed as diffuse fluorescence throughout the entire cell volume at 5 uM incubated for 2 hrs by live-cell confocal microscopy; type: ADME, cell-based; settings: a549, 2 h; procedure, shortened: as §1
smiles,measurement,setting,value
C[C@@H](NC(=O)[C@H](Cc1ccccc1)NC(=O)[C@@H](CCCNC(=N)N)NC(=O)[C@H](CCCN)NC(=O)[C@@H]1CNC(=O)c2cc3cc(c2)C(=O)N[C@H](Cc2ccc4ccccc4c2)C(=O)N[C@@H](CO)C(=O)N[C@@H](CC(N)=O)C(=O)N[C@H](Cc2ccc4ccccc4c2)C(=O)N[C@@H](c2ccccc2)C(=O)N[C@@H](CCCCNC3=O)C(=O)N[C@H](Cc2ccccc2)C(=O)N[C@@H](CCC(N)=O)C(=O)N[C@H](CCCNC(=N)N)C(=O)N[C@@H](CCCNC(=N)N)C(=O)N1)C(N)=O ([d2Nal]SN[d2Nal][Phg]K[dF]Q[dR]R[Dap][Orn][dR]F[dA]-NH2; linker N-6-11 via Trimesoyl),Drug uptake,[1],Active
same,Activity,[2],inactive
same,Kd,Albumin,57 µM
same,EC50,[3],6.8 µM
same,Activity,NCI-H358 [4],14.7%
same,Activity,[5],inactive
same,Drug uptake,[6],Active
same,EC50,NIH3T3,≥ 20 µM
same,Activity,NCI-H358 [7],0.226%
same,Activity,NCI-H358 [8],4.11%
same,Activity,NCI-H358 [9],80%
same,Activity,NCI-H358 [10],15.4%
same,Activity,NCI-H358 [11],8.91%
same,Drug uptake,[12],Active
same,Activity,NCI-H358 [13],55.1%
same,Activity,NCI-H358 [14],inactive
same,Activity,NCI-H358 [15],1.14%
same,Activity,NCI-H358 [16],Active
same,Activity,NCI-H358 [17],29.1%
same,EC50,HEK-293T,≥ 20 µM
same,Drug uptake,[18],Active
same,Activity,[19],Non-Toxic
same,Activity,A549,Active
same,Drug uptake,[20],Active
same,Drug uptake,[21],Active
